Test results reported in article PMC7962621 (Cell, 2019).

How the values were obtained:
[1] = tested on: CD4 T cells from DQ8+ T1D subjects; assay: CFSE proliferation assay with immobilized peptide/DQ8 complexes, T1D subjects; type: cell-based, human; conditions: peptide-loaded DQ8 immobilized (10 μM), 7 days, CFSElow CD4 T cells; n = 3
In short: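 Freshly isolated PBMCs were washed in warm PBS and labelled with 1 μM CFSE for 1–2 min at 37 °C, then quenched with chilled medium. Thrombin-cleaved, CLIP-free DQ8 monomers (0.5 μM) were loaded with peptide (100 μM) for 72 h at 37 °C in pH 5.5 citrate phosphate buffer, then immobilized in wells. Unstimulated cells served as negative control and anti-CD3/CD28 as positive control.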

DQ8 = conditions: two registers placing nonacidic residues at P1 and P9; background statement; cited from earlier work
[2] = relative to native insulin; ref Wang et al., 2018; cited from earlier work

## CARQRFWSGPLFDYW [h-Id]
[1]
  Stimulation of CD4 T cells from DQ8+ T1D subjects: no significant responses

## native insulin: insulin B:9–23 peptide SHLVEALYLVCGERG
[1]
  Stimulation of CD4 T cells from DQ8+ T1D subjects: no significant responses
DQ8
  Binding of insulin B:9–23 peptide to DQ8: binds poorly to DQ8

## SHLVEALYLVCGEEG [mimotope]
[2]
  Fold potency vs native insulin B:9–23: 100 fold

## SHLVEELYLVAGEEG [superagonist]
[2]
  Fold potency vs native insulin B:9–23: about 1,000 fold
